Test results as given in ChEMBL document CHEMBL3877249, “Novel 2-aryl-4-(4'-hydroxyphenyl)-5H-indeno[1,2-b]pyridines as potent DNA non-intercalative topoisomerase catalytic inhibitors” (Eur J Med Chem, 2017).
Structures can show the parent of a compound that is named as a salt.

Tests used:
[1] = molecular target: T1, DNA topoisomerase 1 (Homo sapiens) (UniProt P11387); assay: Poison activity at human DNA topoisomerase-1 assessed as DNA intercalation by measuring DNA unwinding using pHOT1 DNA as substrate after 30 mins by ethidium bromide staining based agarose gel electrophoresis
T1 sequence (whole entry): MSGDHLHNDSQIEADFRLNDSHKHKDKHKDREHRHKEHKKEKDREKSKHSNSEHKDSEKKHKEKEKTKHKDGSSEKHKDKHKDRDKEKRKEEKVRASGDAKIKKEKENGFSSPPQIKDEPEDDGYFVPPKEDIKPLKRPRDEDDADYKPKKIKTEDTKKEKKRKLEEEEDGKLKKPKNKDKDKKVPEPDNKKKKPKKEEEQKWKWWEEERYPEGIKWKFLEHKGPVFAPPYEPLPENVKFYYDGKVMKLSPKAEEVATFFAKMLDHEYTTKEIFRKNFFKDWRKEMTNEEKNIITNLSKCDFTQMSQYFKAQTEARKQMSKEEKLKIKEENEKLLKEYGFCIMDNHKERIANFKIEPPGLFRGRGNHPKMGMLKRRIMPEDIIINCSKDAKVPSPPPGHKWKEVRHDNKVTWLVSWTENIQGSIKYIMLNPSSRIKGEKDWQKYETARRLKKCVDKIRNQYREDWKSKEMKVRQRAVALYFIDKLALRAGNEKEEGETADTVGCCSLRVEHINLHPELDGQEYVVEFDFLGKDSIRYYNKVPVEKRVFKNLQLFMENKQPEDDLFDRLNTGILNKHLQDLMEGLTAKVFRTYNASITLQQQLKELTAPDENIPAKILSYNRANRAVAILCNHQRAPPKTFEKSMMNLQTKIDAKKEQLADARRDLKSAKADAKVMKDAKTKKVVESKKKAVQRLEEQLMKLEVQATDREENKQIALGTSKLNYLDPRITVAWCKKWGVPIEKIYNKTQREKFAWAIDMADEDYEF

[2] = Antiproliferative activity against human HCT15 cells after 72 hrs by CCK8 assay; format: functional, cell-based; details: HCT-15, 72 h
In short: (§1)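 Cells seeded at 2–4 × 10^4 per well, grown overnight in medium with 10% FBS at 37 °C and 5% CO2. After 4 h FBS starvation they were exposed to graded compound concentrations for 72 h. CCK-8 was added for a further 4 h and absorbance read at 450 nm. IC50 came from a four-parameter logistic fit.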

[3] = molecular target: DNA topoisomerase 2-alpha (Homo sapiens) (UniProt P11388); assay: Inhibition of human DNA topoisomerase-2alpha at 100 uM using supercoiled pBR322 DNA as substrate after 30 mins by ethidium bromide staining based agarose gel electrophoresis relative to control
In short: (§2)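 Human topo IIα, 1 unit set by full relaxation of pBR322, with 100 ng pBR322 for 30 min in 10 mM Tris-HCl pH 7.9, 50 mM NaCl, 5 mM MgCl2, 1 mM EDTA and BSA. Stop was with EDTA. Screening was at 100 µM, with retest at 20 µM if inhibition exceeded 30%. Gel was 1% agarose at 25 V for 4 h in TAE, stained with ethidium bromide. Mean ± S.D. from three experiments in triplicate.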

[4] = Antiproliferative activity against human HeLa cells after 72 hrs by CCK8 assay; format: functional, cell-based; in short: as §1
[5] = Antiproliferative activity against human T47D cells after 72 hrs by CCK8 assay; format: functional, cell-based; in short: as §1
[6] = Antiproliferative activity against human DU145 cells after 72 hrs by CCK8 assay; format: functional, cell-based; details: DU-145, 72 h; in short: as §1
[7] = molecular target: T1, DNA topoisomerase 1 (Homo sapiens); assay: Inhibition of human DNA topoisomerase-1 at 100 uM using supercoiled pBR322 DNA as substrate after 30 mins by ethidium bromide staining based agarose gel electrophoresis relative to control
In short: (§3)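 Recombinant human topo I, 1 unit (the amount that fully relaxes supercoiled pBR322), with 100 ng pBR322 DNA at 37 °C for 30 min in 10 mM Tris-HCl pH 7.9, 150 mM NaCl, 0.1% BSA. Compounds were screened at 100 µM, and those above 30% inhibition were retested at 20 µM. Products ran on 1% agarose at 15 V for 7 h in TAE with ethidium bromide staining. Mean ± S.D. from three experiments in triplicate.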

[8] = molecular target: DNA topoisomerase 2-alpha (Homo sapiens) (UniProt P11388); assay: Inhibition of human DNA topoisomerase-2alpha at 20 uM using supercoiled pBR322 DNA as substrate after 30 mins by ethidium bromide staining based agarose gel electrophoresis relative to control; in short: as §2
[9] = Antiproliferative activity against HEK293 cells after 72 hrs by CCK8 assay; format: cell-based; details: Homo sapiens, HEK293, 72 h; in short: as §1
[10] = Antiproliferative activity against HFL1 cells after 72 hrs by CCK8 assay; format: cell-based; details: Homo sapiens, HFL1, 72 h; in short: as §1
Homo sapiens = species on record: Homo sapiens; assay: Inhibition of DNA topoisomerase catalytic activity in human T47D nuclear extract at 50 uM using supercoiled pBR322 DNA as substrate after 24 hrs by ethidium bromide staining based agarose gel electrophoresis relative to control
In short: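 T47D cells at 5 × 10^5 per 60 mm dish were grown to 80% confluence, washed with FBS-free medium and treated 24 h. Nuclear extracts were prepared in HEPES/MgCl2/KCl/DTT/NP40 buffer, then extracted with NaCl buffer. The amount of extract that fully relaxes 100 ng pBR322 at 37 °C in 20 min was set as the unit. Products were run on agarose in TAE and stained with ethidium bromide (0.5 µg/mL).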

[11] = molecular target: T1, DNA topoisomerase 1 (Homo sapiens); assay: Inhibition of human DNA topoisomerase-1 at 20 uM using supercoiled pBR322 DNA as substrate after 30 mins by ethidium bromide staining based agarose gel electrophoresis relative to control; in short: as §3

Sequence of DNA topoisomerase 2-alpha (Homo sapiens) (P11388 whole entry): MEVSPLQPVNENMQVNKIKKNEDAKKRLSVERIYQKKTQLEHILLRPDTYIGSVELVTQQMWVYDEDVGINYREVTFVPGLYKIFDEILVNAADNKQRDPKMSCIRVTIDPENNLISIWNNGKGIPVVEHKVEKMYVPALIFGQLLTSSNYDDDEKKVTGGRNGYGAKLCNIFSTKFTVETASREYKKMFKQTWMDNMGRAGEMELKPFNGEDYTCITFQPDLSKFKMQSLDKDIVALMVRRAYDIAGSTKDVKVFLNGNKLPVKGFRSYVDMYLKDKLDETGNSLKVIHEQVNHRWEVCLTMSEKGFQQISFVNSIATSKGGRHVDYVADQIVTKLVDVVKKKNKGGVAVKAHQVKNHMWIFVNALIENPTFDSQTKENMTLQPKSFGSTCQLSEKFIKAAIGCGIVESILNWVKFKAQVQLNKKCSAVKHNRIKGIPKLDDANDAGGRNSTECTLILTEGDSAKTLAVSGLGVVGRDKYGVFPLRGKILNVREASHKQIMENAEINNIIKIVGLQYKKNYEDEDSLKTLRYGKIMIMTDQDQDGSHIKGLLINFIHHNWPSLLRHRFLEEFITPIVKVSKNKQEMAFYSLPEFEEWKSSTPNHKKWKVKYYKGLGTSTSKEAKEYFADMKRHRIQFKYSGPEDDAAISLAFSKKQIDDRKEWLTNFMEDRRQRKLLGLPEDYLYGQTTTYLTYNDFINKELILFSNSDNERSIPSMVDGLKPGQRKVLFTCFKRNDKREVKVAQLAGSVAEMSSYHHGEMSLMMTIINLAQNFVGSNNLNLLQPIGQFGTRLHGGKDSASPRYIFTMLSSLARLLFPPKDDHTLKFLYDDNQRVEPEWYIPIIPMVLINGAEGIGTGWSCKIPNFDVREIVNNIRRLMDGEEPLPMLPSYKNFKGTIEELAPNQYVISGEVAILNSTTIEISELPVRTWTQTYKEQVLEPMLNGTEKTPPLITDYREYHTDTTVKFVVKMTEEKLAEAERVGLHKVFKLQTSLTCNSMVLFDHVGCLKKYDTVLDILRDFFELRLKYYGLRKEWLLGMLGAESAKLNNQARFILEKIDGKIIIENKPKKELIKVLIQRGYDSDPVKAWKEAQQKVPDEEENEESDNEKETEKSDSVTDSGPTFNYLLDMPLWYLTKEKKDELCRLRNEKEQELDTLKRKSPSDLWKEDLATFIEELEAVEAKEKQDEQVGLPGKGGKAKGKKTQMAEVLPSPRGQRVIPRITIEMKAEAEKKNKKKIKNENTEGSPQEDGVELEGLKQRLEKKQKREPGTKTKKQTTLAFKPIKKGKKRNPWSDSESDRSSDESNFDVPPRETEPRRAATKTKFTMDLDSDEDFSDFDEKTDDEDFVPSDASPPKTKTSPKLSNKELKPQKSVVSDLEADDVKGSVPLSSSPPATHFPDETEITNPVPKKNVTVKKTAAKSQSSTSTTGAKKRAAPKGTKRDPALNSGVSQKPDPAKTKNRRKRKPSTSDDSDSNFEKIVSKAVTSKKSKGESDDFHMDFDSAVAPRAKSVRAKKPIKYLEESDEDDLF

| inhibition [3] [%] | inhibition [7] [%] | inhibition [8] [%] | inhibition (Homo sapiens) [%] | inhibition [11] [%] | SMILES | Activity [1] | IC50 [2] [nM] | IC50 [4] [µM] | IC50 [5] [µM] | IC50 [6] [µM] | IC50 [9] [nM] | IC50 [10] [nM] |
| --- | --- | --- | --- | --- | --- | --- | --- | --- | --- | --- | --- | --- |
| – | – | – | – | – | COc1cc(NS(C)(=O)=O)ccc1Nc1c2ccccc2nc2ccccc12 | Dose-dependent effect | – | – | – | – | – | – |
| 1.14 | 0 | – | – | – | Oc1ccc(-c2cc(-c3ccncc3)nc3c2Cc2ccccc2-3)cc1 | – | > 50000 | > 50 | > 50 | > 50 | – | – |
| 18.5 | 1.5 | – | – | – | Oc1cccc(-c2cc(-c3cccnc3)nc3c2Cc2ccccc2-3)c1 | – | 1870 | 5.19 | 1.17 | 2.8 | – | – |
| 3.5 | 2.4 | – | – | – | Oc1cccc(-c2cc(-c3ccccn3)nc3c2Cc2ccccc2-3)c1 | – | > 50000 | > 50 | > 50 | > 50 | – | – |
| 65.5 | 0 | 10.5 | – | – | Oc1ccccc1-c1cc(-c2cccnc2)nc2c1Cc1ccccc1-2 | – | 3520 | 7.8 | 5.15 | 7.46 | – | – |
| – | – | – | – | – | CC[C@@]1(O)C(=O)OCc2c1cc1n(c2=O)Cc2cc3ccccc3nc2-1 [CAMPTOTHECIN] | – | 310 to 18900 | 0.4 to 7.32 | 13.7 | 0.11 to 2.09 | 830 | 1060 |
| – | – | – | 61.1 | – | COc1cc([C@@H]2c3cc4c(cc3[C@@H](O[C@@H]3O[C@@H]5CO[C@@H](C)O[C@H]5[C@H](O)[C@H]3O)[C@H]3COC(=O)[C@H]23)OCO4)cc(OC)c1O [ETOPOSIDE] | – | 1100 to 2820 | 0.18 to 1.4 | – | 0.02 to 13.1 | 1740 | 87600 |
| 1.8 | 0.4 | – | – | – | Oc1ccccc1-c1cc(-c2ccoc2)nc2c1Cc1ccccc1-2 | – | > 50000 | > 50 | > 50 | > 50 | – | – |
| 61.4 | 1.4 | 28 | – | – | Oc1ccc(-c2cc(-c3ccoc3)nc3c2Cc2ccccc2-3)cc1 | – | 1830 | 5.21 | 2.6 | 6.01 | – | – |
| 15.2 | 0.5 | – | – | – | Oc1ccccc1-c1cc(-c2ccccn2)nc2c1Cc1ccccc1-2 | – | > 50000 | > 50 | 29.6 | > 50 | – | – |
| 75.2 | 0 | 0.9 | – | – | Oc1ccccc1-c1cc(-c2ccncc2)nc2c1Cc1ccccc1-2 | – | 2180 | 5.78 | 2.44 | 4.7 | – | – |
| 50.2 | 12.8 | 4.9 | – | – | Oc1ccccc1-c1cc(-c2ccsc2)nc2c1Cc1ccccc1-2 | – | > 50000 | > 50 | > 50 | > 50 | – | – |
| 75.5 | 33.1 | 22 | – | 0 | Oc1cccc(-c2cc(-c3ccsc3)nc3c2Cc2ccccc2-3)c1 | – | 2490 | 1.74 | 1.52 | 3.12 | – | – |
| 41.3 | 18.7 | 5.7 | – | – | c1ccc(-c2cc(-c3ccco3)nc3c2Cc2ccccc2-3)cc1 | – | > 50000 | 16.6 | – | 7.74 | – | – |
| 49.5 | 1.3 | – | – | – | Oc1cccc(-c2cc(-c3ccncc3)nc3c2Cc2ccccc2-3)c1 | – | 1940 | 2.41 | 1.05 | 4.36 | – | – |
| 74.8 | 45.5 | 65.9 | – | 2.5 | Oc1ccc(-c2cc(-c3ccsc3)nc3c2Cc2ccccc2-3)cc1 | – | 2450 | 4.9 | 4.52 | 3.35 | – | – |
| 4 | 0 | – | – | – | Oc1ccc(-c2cc(-c3cccnc3)nc3c2Cc2ccccc2-3)cc1 | – | > 50000 | > 50 | > 50 | > 50 | – | – |
| 14.8 | 0 | – | – | – | Oc1ccc(-c2cc(-c3ccccn3)nc3c2Cc2ccccc2-3)cc1 | – | > 50000 | > 50 | > 50 | > 50 | – | – |
| 77.5 | 28.9 | 36.9 | – | – | Oc1cccc(-c2cc(-c3ccco3)nc3c2Cc2ccccc2-3)c1 | – | 1580 | 6.27 | 1.07 | 3.75 | – | – |
| – | – | – | – | – | COc1cccc2c1C(=O)c1c(O)c3c(c(O)c1C2=O)C[C@@](O)(C(=O)CO)C[C@@H]3O[C@H]1C[C@H](N)[C@H](O)[C@H](C)O1 [DOXORUBICIN HYDROCHLORIDE] | – | 1080 to 1230 | 0.88 to 1.2 | 1.34 | 0.52 to 1 | 4960 | 2310 |
| 58.7 | 62.4 | 20 | – | 27.1 | Oc1ccccc1-c1cc(-c2ccco2)nc2c1Cc1ccccc1-2 | – | > 50000 | > 50 | > 50 | > 50 | – | – |
| 0.5 | 72.5 | – | – | 0 | c1ccc(-c2cc(-c3ccsc3)nc3c2Cc2ccccc2-3)cc1 | – | > 50000 | > 50 | – | > 50 | – | – |
| 0 | 12.3 | – | – | – | c1ccc(-c2cc(-c3ccccn3)nc3c2Cc2ccccc2-3)cc1 | – | – | – | – | – | – | – |
| 5.8 | 56 | – | – | 0 | c1ccc(-c2cc(-c3cccs3)nc3c2Cc2ccccc2-3)cc1 | – | > 50000 | > 50 | – | > 50 | – | – |
| 3.9 | 6.4 | – | – | – | c1ccc(-c2cc(-c3ccoc3)nc3c2Cc2ccccc2-3)cc1 | – | 7050 | 10.8 | 17.4 | 1.09 | – | – |
| 82.2 | 4.5 | 29.6 | – | – | Oc1cccc(-c2cc(-c3ccoc3)nc3c2Cc2ccccc2-3)c1 | – | 1240 | 4.48 | 2.91 | 1.51 | – | – |
| 2.3 | 0 | – | – | – | c1ccc(-c2cc(-c3ccncc3)nc3c2Cc2ccccc2-3)cc1 | – | 16400 | > 50 | > 50 | > 50 | – | – |
